Rows were chosen to be rich in hits. Some 1.5% of all compounds tested hit in one or more screens of this group.
hiPSC survival – enhancers of single-cell hiPSC survival, primary screen, ATPlite luminescence | AID 602274, 2012 | survival enhancement, % at 20 µM | hit rate 0.044% among 360,000 | 100% = ROCK inhibitor wells, 0% = DMSO; in the data active = survival enhancement above about 18%;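 note: cells exposed to compounds for 16 hours before the ATP read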
CXCR6 block – CXCR6 receptor inhibitors, primary screen, cell-based, beta-arrestin, luminescence, CHO-K1 PathHunter, 1536-well. C-X-C chemokine receptor type 6 (Homo sapiens), O00574. inhibition, % at 20 µM. hit rate 0.36% among 360,000; in the data active = inhibition above about 34%, passing the limit was not always enough;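 note: antagonist mode with CXCL16 agonist at 10 nM final; 0% = 10 nM CXCL16 with DMSO and 100% = unstimulated wells without agonist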
Target sequence (O00574 whole entry, looked up): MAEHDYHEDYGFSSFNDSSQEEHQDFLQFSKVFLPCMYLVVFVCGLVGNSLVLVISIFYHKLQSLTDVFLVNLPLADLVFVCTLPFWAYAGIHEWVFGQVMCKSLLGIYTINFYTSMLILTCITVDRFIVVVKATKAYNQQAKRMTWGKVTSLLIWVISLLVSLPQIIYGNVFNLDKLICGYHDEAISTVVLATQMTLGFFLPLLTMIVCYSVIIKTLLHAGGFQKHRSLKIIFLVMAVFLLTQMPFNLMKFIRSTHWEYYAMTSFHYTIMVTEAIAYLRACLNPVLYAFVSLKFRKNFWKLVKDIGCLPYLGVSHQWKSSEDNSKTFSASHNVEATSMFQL
EBI2 block – EBI2 receptor antagonists, beta-arrestin recruitment, primary screen, cell-based, luminescence, 7a,25-OHC stimulation, uHTS; inhibition, % at 5 µM; 7a,25-OHC stimulated; hit rate 0.81% among 360,000; in the data active = inhibition above about 38%;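 note: enzyme fragment complementation signal reports receptor beta-arrestin coupling in cells; 0% = agonist plus DMSO wells and 100% = wells without agonist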
CCR6 antagonist – CCR6 receptor antagonists, primary screen, cell-based, CHO-K1, luminescence, beta-arrestin, uHTS; CHO-K1 CCR6 PathHunter beta-arrestin, CCL20-stimulated; inhibition, % at 20 µM; hit rate 0.49% among 340,000; AID 493098, 2011;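 active = compounds whose inhibition of the agonist-driven luminescence signal at 20 µM reaches about 50%, limit read from the data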;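 note: cells stimulated with CCL20 at 14 nM final; plate controls were DMSO with CCL20 for no effect and DMSO without agonist for full effect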
APJ agonist – agonists of human apelin receptor APJ, primary screen, CHO-K1 cells, PathHunter beta-arrestin, luminescence | P35414 | 0% DMSO wells, 100% apelin | activation, % at 20 µM | hit rate 0.11% among 330,000 | AID 2520, 2010;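 active = activation more than six SD over the plate average, tested at 20 µM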;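 note: 0% = DMSO alone and 100% = apelin-13 at 10 nM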
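Material: CHO-K1 APJ beta-arrestin complementation cell line; Input: cell density 1000 per well; Incubation: compound stimulation 90 min at 25 °C, detection 60 min; Signal: luminescence from split beta-galactosidase complementation, Galacton Star/Emerald II substrate; Controls: DMSO-only wells as negative, 10 nM Apelin-13 as positive control.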
APJ antag – antagonists of human apelin receptor APJ, primary screen, CHO-K1 cells, beta-arrestin complementation, luminescence; inhibition, % at 20 µM; hit rate 0.32% among 330,000;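 active = inhibition above about 40% at 20 µM, limit read from the data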;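 note: cells challenged with 10 nM apelin-13 agonist together with compound; plate controls were apelin-13 plus DMSO wells for no effect and DMSO wells lacking apelin-13 for full effect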
EBI2 conf – EBI2 antagonist hit retest, beta-arrestin, confirmation, cell-based, single concentration, luminescence, 7a,25-OHC stimulation. shares compounds with EBI2 block. 7a,25-OHC antagonism. inhibition, % at 5 µM. hit rate 29% among 2,400;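 active = inhibition of at least 50%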
EBI2 ag – EBI2 agonist activity of antagonist hits, confirmation, counter-screen for EBI2 antagonist project, cell-based, single concentration, agonist mode, luminescence. shares compounds with EBI2 block. EBI2-expressing cells, 60 min; 0% vehicle, 100% 7α,25-dihydroxycholesterol control. activation, % at 5 µM. 2,400 tested, under 10 active. AID 652000, 2013;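 active = activation of at least 50%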
bGal counter – E. coli beta-galactosidase enzyme inhibition, confirmation, counter-screen for EBI2 antagonist project, biochemical, luminescence, single concentration; shares compounds with EBI2 block; inhibition, % at 5 µM; AID 652176, 2013; hit rate 1% among 2,400; purified beta-galactosidase, luminescent Galacton Star, 15 min;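 active = replicate-average signal at least 3 plate SD below neutral wells, shown as high inhibition, flagging enzyme-inhibiting false positives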;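 note: 0% = DMSO wells with enzyme and 100% = wells lacking enzyme; higher means stronger loss of beta-gal luminescence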
Numbers without * were called inactive; / = not tested or not shown.

SMILES	hiPSC survival	CXCR6 block	EBI2 block	CCR6 antagonist	APJ agonist	APJ antag	EBI2 conf	EBI2 ag	bGal counter
Cc1noc(NS(=O)(=O)c2ccc(NC(=O)c3ccc(Cl)c(S(=O)(=O)N(C)c4ccccc4)c3)cc2)c1C	0	0	7	6	-3	-36	/	/	/
Cc1ccc(CNC(=O)c2ccc(-n3cccc3)cc2)cc1	1	-2	47*	14	/	/	3	-1	-11
COc1cccc(OCC(O)CN2CCN(c3ccc(Cl)cc3)CC2)c1 (stereo not drawn)	-1	-5	13	3	-3	6	/	/	/
CC(C)c1ccc(S(=O)(=O)N2CCN(C(=O)c3cc(-c4ccccc4)n[nH]3)CC2)cc1	-4	8	75*	21	-3	-52	34	-1	-12
O=C(Nc1ccc2ccccc2n1)c1ccc(Cl)cc1	0	5	61*	10	-2	6	39	-1	7
CCOC(=O)C1(Cc2ccccc2)C(=O)N(CCCN(C)C)c2ccccc21 (stereo not drawn)	0	5	4	9	0	0	/	/	/
COc1ccc(Cc2nnc(NC(=O)c3ccccc3F)s2)cc1	0	10	4	9	-2	9	/	/	/
CC1CCN(C(=O)COC(=O)C2CCN(S(=O)(=O)c3c(Cl)cccc3Cl)CC2)CC1	0	4	12	26	-1	10	/	/	/
CC(=O)Nc1ccc(NS(=O)(=O)c2ccc3c(c2)oc(=O)n3C)cc1	0	-1	14	5	0	-19	/	/	/
C=CCN(CC=C)Cc1cc(=O)oc2ccc3ccccc3c12	2	8	6	/	/	/	/	/	/
O=C(c1ccc2ccccc2c1)N1CCN(Cc2ccccc2)CC1	0	-4	90*	7	-2	-19	77*	1	6
CCOC(=O)C1=C(CSc2nccn2C)NC(=O)NC1c1cc(C)ccc1C (stereo not drawn)	0	7	5	5	-4	-17	/	/	/
CC(C)c1ccccc1OCCNC(=O)c1cncc(Br)c1	0	-1	47*	9	-3	-21	16	-2	-7
Cc1ccc(S(=O)(=O)N2CCN(C(=O)c3ccc4ccccc4n3)CC2)c(C)c1	-1	3	55*	2	-2	-13	45	1	7
O=S(=O)(N1CCOCC1)N1CCOCC1	0	2	-8	-5	-4	-7	/	/	/
COc1ccccc1N(CC(=O)NCc1ccccc1)S(=O)(=O)c1cccs1	6	2	5	/	/	/	/	/	/
O=C(Cn1c(=O)cnc2ccccc21)NNC(=O)c1ccccc1Cl	1	10	1	1	-1	7	/	/	/
COc1ccc(CCNC(=O)/C=C/c2ccc(C)cc2)cc1OC	5	-2	34	-13	-4	7	/	/	/
O=C(c1ccc2ccccc2c1)N1CCN(c2ccc([N+](=O)[O-])c(N3CCOCC3)c2)CC1	-1	-3	47*	7	-3	-14	34	0	7
COc1ccc(Cc2nnc(Nc3ccccc3)s2)cc1Br	0	-12	35*	4	-1	3	19	0	9
COc1cc(/C=C2\NC(=S)N(C)C2=O)ccc1O	-1	2	-7	-3	-4	-36	/	/	/
O=C(c1ccc2ccccc2c1)N1CCN(S(=O)(=O)/C=C/c2ccccc2)CC1	0	1	90*	21	-3	8	77*	0	-6
COc1ccc(C(=O)N2CC(c3ccc(Cl)cc3)CC2=O)cc1 (stereo not drawn)	3	-1	13	2	-9	3	/	/	/
CC(C)n1c(O)c(/C=C2\C=Nc3ccccc32)sc1=Nc1ccccc1	-4	-4	57*	6	1	10	26	0	-13
COc1ccc([C@H]2CC(=O)C=C(/C=C/c3ccc(C(F)(F)F)cc3)C2)cc1	1	6	65*	-9	-4	8	33	0	9
SMILES	hiPSC survival	CXCR6 block	EBI2 block	CCR6 antagonist	APJ agonist	APJ antag	EBI2 conf	EBI2 ag	bGal counter
Cc1ccc(OCCNC(=O)c2cccc(Oc3ccc(C(F)(F)F)cc3[N+](=O)[O-])c2)cc1	-4	-7	40*	-1	-2	8	25	0	1
Cc1cc(C)cc(NC(=O)c2cccc(C(=O)Nc3cc(C)cc(C)c3)n2)c1	0	-1	-21	-14	3	5	/	/	/
CSc1ccc(/C=C/C(=O)N2CCN(c3ccccn3)CC2)cc1	0	-3	93*	10	-1	3	81*	0	-15
CCCN(CCC)C(=O)C1CCN(c2ccc(S(=O)(=O)N3CCOCC3)cc2[N+](=O)[O-])CC1	0	8	62*	3	2	1	25	1	1
COc1cccc(C(C(=O)NC2CCCCC2)N(C(=O)c2cccs2)c2ccc3c(c2)OCO3)c1 (stereo not drawn)	-2	4	48*	19	-5	11	27	-2	-8
COC(=O)c1cc(=O)n(Cc2ccc3c(c2)OCO3)c(=Nc2ccccc2)s1	-3	9	53*	3	-7	19	58*	-1	-15
OC(COc1ccc(Br)cc1)CN1CCN(c2ccccc2)CC1 (stereo not drawn)	0	3	48*	0	-5	8	23	0	-12
O=C(Nc1cc(S(=O)(=O)N2CCOCC2)ccc1Cl)c1cc([N+](=O)[O-])ccc1Cl	-3	-14	2	-16	2	-1	/	/	/
CN(Cc1ccccc1)C(=O)c1cccc(NC(=O)Cc2cccc([N+](=O)[O-])c2)c1	-1	1	0	17	-1	14	/	/	/

Screens: PubChem BioAssay, Sanford-Burnham Center for Chemical Genomics
